Results from ChEMBL document CHEMBL4364284, “Design, Synthesis, and Efficacy Testing of Nitroethylene- and 7-Nitrobenzoxadiazol-Based Flavodoxin Inhibitors against Helicobacter pylori Drug-Resistant Clinical Strains and in Helicobacter pylori-Infected Mice” (J Med Chem, 2019).
In brackets after ≈: the same amount, converted by molar mass. Activity calls are given as the source filed them. The rule behind the calls is not given here.

What was measured:
[1] = Therapeutic index, ratio of MCC50 for human HeLa cells to MIC for inhibition of flavodoxin in Helicobacter pylori ATCC 700392 26695 assessed as reduction in bacterial growth; type: toxicity; settings: HeLa cells versus Helicobacter pylori ATCC 700392 26695, read-out: TI
Method in brief: (§1)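 TI is MCC50/MIC. For MCC50, HeLa cells (30 000/well, DMEM with 10% FBS) were exposed to compound at 25–1000 μM final. Viability by XTT at 450/650 nm; MCC50 is the concentration giving 50% lysis from viability curves. Run twice in triplicate.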

[2] = Therapeutic index, ratio of MCC50 for human HeLa cells to MIC for inhibition of flavodoxin in rifampicin-resistant Helicobacter pylori isolate 5 assessed as reduction in bacterial growth; type: toxicity; settings: read-out: TI; method in brief: as §1
[3] = biological target: T1, Flavodoxin (Helicobacter pylori (strain ATCC 700392 / 26695) (Campylobacter pylori)) (UniProt O25776); test: Inhibition of flavodoxin in rifampicin-resistant Helicobacter pylori isolate 5 assessed as reduction in bacterial growth measured after 48 hrs by resazurin staining-based microdilution method
T1 sequence (whole entry): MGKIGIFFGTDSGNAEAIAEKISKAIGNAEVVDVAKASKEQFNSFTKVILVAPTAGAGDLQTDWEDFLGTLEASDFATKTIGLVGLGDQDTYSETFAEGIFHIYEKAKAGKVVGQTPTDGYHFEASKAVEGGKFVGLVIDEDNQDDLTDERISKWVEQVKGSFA
Method in brief: (§2)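 Clinical isolates from gastric biopsies of patients who failed ≥2 therapies; resistance classified by EUCAST breakpoints. […] Read by resazurin colour change as the lowest concentration giving complete growth inhibition.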

[4] = Toxicity in NMRI mouse assessed as change in body weight at 10 to 20 mg/100g, po administered daily via gavage for 8 days; type: organism-based; settings: in vivo, 192 h
[5] = Cytotoxicity against human HeLa cells assessed as reduction in cell viability by XTT assay; type: cell-based; settings: read-out: MCC50
Method in brief: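 HeLa cells grown in DMEM with 10% FBS, penicillin and streptomycin at 37 °C, 5% CO2; 30 000 cells/well. XTT viability read at 450 and 650 nm. MCC50 (50% lysis) came from viability-versus-concentration curves. Two experiments, each in triplicate.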

[6] = biological target: T1, Flavodoxin (Helicobacter pylori (strain ATCC 700392 / 26695) (Campylobacter pylori)); test: Inhibition of flavodoxin in Helicobacter pylori ATCC 700392 26695 assessed as reduction in bacterial growth measured after 48 hrs by resazurin staining-based microdilution method; settings: Helicobacter pylori 26695
Method in brief: (§3)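 Broth microdilution in brain heart infusion with 4% FBS. Inoculum diluted to OD600 0.01. Two-fold dilutions from a DMSO stock cover 64–0.031 μg/mL, with DMSO ≤1% v/v. Incubated 48 h at 37 °C under microaerophilic conditions. MIC is the lowest concentration giving complete growth inhibition, read by resazurin colour change and confirmed by spotting on blood agar. Run twice in triplicate.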

[7] = biological target: T1, Flavodoxin (Helicobacter pylori (strain ATCC 700392 / 26695) (Campylobacter pylori)); test: Inhibition of flavodoxin in clarithromycin/metronidazole-resistant Helicobacter pylori isolate 4 assessed as reduction in bacterial growth measured after 48 hrs by resazurin staining-based microdilution method; method in brief: as §2
[8] = biological target: T1, Flavodoxin (Helicobacter pylori (strain ATCC 700392 / 26695) (Campylobacter pylori)); test: Inhibition of flavodoxin in metronidazole-resistant Helicobacter pylori isolate 1 assessed as reduction in bacterial growth measured after 48 hrs by resazurin staining-based microdilution method; method in brief: as §2
[9] = biological target: T1, Flavodoxin (Helicobacter pylori (strain ATCC 700392 / 26695) (Campylobacter pylori)); test: Inhibition of flavodoxin in metronidazole-resistant Helicobacter pylori isolate 2 assessed as reduction in bacterial growth measured after 48 hrs by resazurin staining-based microdilution method; method in brief: as §2
[10] = Therapeutic index, ratio of MCC50 for human HeLa cells to MIC for inhibition of flavodoxin in clarithromycin/metronidazole-resistant Helicobacter pylori isolate 6 assessed as reduction in bacterial growth; type: toxicity; settings: read-out: TI; method in brief: as §1
[11] = biological target: T1, Flavodoxin (Helicobacter pylori (strain ATCC 700392 / 26695) (Campylobacter pylori)); test: Inhibition of flavodoxin in Helicobacter pylori SS1 assessed as reduction in bacterial growth measured after 48 hrs by resazurin staining-based microdilution method; method in brief: as §3
[12] = biological target: T1, Flavodoxin (Helicobacter pylori (strain ATCC 700392 / 26695) (Campylobacter pylori)); test: Inhibition of flavodoxin in clarithromycin/metronidazole-resistant Helicobacter pylori isolate 6 assessed as reduction in bacterial growth measured after 48 hrs by resazurin staining-based microdilution method
[13] = biological target: T1, Flavodoxin (Helicobacter pylori (strain ATCC 700392 / 26695) (Campylobacter pylori)); test: Binding affinity to Helicobacter pylori flavodoxin by thermal upshift assay
[14] = test system: Staphylococcus aureus; test: Effect on growth of Staphylococcus aureus ATCC 1228 after 48 hrs by resazurin-dye based microdilution assay; type: organism-based
[15] = test system: Escherichia coli; test: Effect on growth of Escherichia coli DH5[alpha] after 48 hrs by resazurin-dye based microdilution assay; type: organism-based
[16] = Therapeutic index, ratio of MCC50 for human HeLa cells to MIC for inhibition of flavodoxin in metronidazole-resistant Helicobacter pylori isolate 2 assessed as reduction in bacterial growth; type: toxicity; settings: read-out: TI; method in brief: as §1
[17] = biological target: T1, Flavodoxin (Helicobacter pylori (strain ATCC 700392 / 26695) (Campylobacter pylori)); test: Binding affinity to Helicobacter pylori flavodoxin by isothermal titration calorimetric method
[18] = Therapeutic index, ratio of MCC50 for human HeLa cells to MIC for inhibition of flavodoxin in metronidazole-resistant Helicobacter pylori isolate 1 assessed as reduction in bacterial growth; type: toxicity; settings: read-out: TI; method in brief: as §1
[19] = Toxicity in NMRI mouse infected with Helicobacter pylori SS1 assessed as change in appetite at 10 to 20 mg/100g, po administered daily via gavage for 8 days starting from 1 week post-infection; type: organism-based; settings: in vivo
Method in brief: (§4)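 Female 6-week-old SPF NMRI mice infected orogastrically with Hp SS1 on days 1 and 3. Compound in 5–10% DMSO/olive oil (100 μL) given by daily oral gavage for 8 days from day 8. Body weight and appetite were monitored during treatment; infected controls received vehicle alone.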

[20] = biological target: T1, Flavodoxin (Helicobacter pylori (strain ATCC 700392 / 26695) (Campylobacter pylori)); test: Inhibition of flavodoxin in Mnz-resistant Helicobacter pylori NCTC 11637 ATCC 43504 assessed as reduction in bacterial growth measured after 48 hrs by resazurin staining-based microdilution method; settings: Helicobacter pylori NCTC 11637 = CCUG 17874 = ATCC 43504; method in brief: as §3
[21] = Therapeutic index, ratio of MCC50 for human HeLa cells to MIC for inhibition of flavodoxin in clarithromycin/metronidazole-resistant Helicobacter pylori isolate 4 assessed as reduction in bacterial growth; type: toxicity; settings: read-out: TI; method in brief: as §1
[22] = Therapeutic index, ratio of MCC50 for human HeLa cells to MIC for inhibition of flavodoxin in Mnz-resistant Helicobacter pylori NCTC 11637 ATCC 43504 assessed as reduction in bacterial growth; type: toxicity; settings: read-out: TI; method in brief: as §1
[23] = Toxicity in NMRI mouse infected with Helicobacter pylori SS1 assessed as change in body weight at 10 to 20 mg/100g, po administered daily via gavage for 8 days starting from 1 week post-infection; type: organism-based; settings: in vivo; method in brief: as §4
[24] = Therapeutic index, ratio of MCC50 for human HeLa cells to MIC for inhibition of flavodoxin in Helicobacter pylori SS1 assessed as reduction in bacterial growth; type: toxicity; settings: HeLa cells versus Helicobacter pylori SS1, read-out: TI; method in brief: as §1
[25] = Therapeutic index, ratio of MCC50 for human HeLa cells to MIC for inhibition of flavodoxin in metronidazole-resistant Helicobacter pylori isolate 3 assessed as reduction in bacterial growth; type: toxicity; settings: read-out: TI; method in brief: as §1
[26] = test system: Helicobacter pylori; test: Antibacterial activity against Helicobacter pylori SS1 infected in NMRI mouse assessed as bacterial eradication at 20 mg/100g, po administered daily via gavage for 8 days starting from 1 week post-infection and measured 8 days post-last dose; type: functional, organism-based
Method in brief: (§5)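 Female 6-week-old SPF NMRI mice, 7 per condition, infected orogastrically on days 1 and 3 with 100 μL Hp SS1 (5 × 10^8 CFU/mL). From day 8, compound given daily by oral gavage for 8 days in 100 μL of 5–10% DMSO/95–90% olive oil. Sacrificed day 24; stomach homogenate CFU/g counted after 5 days microaerophilic culture at 37 °C. Infected vehicle-treated controls; Mann-Whitney U and unpaired t tests, p ≤ 0.05.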

[27] = test system: Helicobacter pylori; test: Antibacterial activity against Helicobacter pylori SS1 infected in NMRI mouse assessed as reduction in gastric colonization at 20 mg/100g, po administered daily via gavage for 8 days starting from 1 week post-infection and measured 8 days post-last dose; type: functional, organism-based; method in brief: as §5

Row | Structure (SMILES) | selectivity ratio [1] | Activity [4] | CC50 [5] | MIC [6] | MIC [11] | Activity [13] | Activity [14] | Activity [15] | Activity [17] | Activity [19] | MIC [20] | selectivity ratio [22] | Activity [23] | also measured
1 | COc1ccc(CSc2cc(Cl)c(N)c3nonc23)cc1 | > 170 | Non-Toxic | > 1000 µM | 5.9 µM (≈ 1.9 µg/mL) | 5.9 µM (≈ 1.9 µg/mL) | Active | Non-Toxic | Non-Toxic | Active | Non-Toxic | 11.8 µM (≈ 3.8 µg/mL) | > 85 | Non-Toxic | selectivity ratio [2]: 40; inhibition [3]: Active; inhibition [7]: Active; inhibition [8]: Active; inhibition [9]: Active; selectivity ratio [10]: 322; inhibition [12]: Active; selectivity ratio [16]: 322; selectivity ratio [18]: 161; selectivity ratio [21]: 80; selectivity ratio [24]: > 170; selectivity ratio [25]: 10
2 | NCCc1cc(C(F)(F)F)cc(C(F)(F)F)c1 | > 16 | Non-Toxic | > 500 µM | 31 µM (≈ 7.97 µg/mL) | > 249 µM | Active | Non-Toxic | Non-Toxic | Active | Non-Toxic | 31 µM (≈ 7.97 µg/mL) | > 16 | Non-Toxic | Activity [26]: Active; Activity [27]: Active
